{"source": "ChEMBL document CHEMBL3044834", "about": "“Novel protoporphyrinogen oxidase inhibitors: 3H-pyrazolo[3,4-d][1,2,3]triazin-4-one derivatives” (J Agric Food Chem, 2008)"}
{"system": "Digitaria sanguinalis", "experiment": "Herbicidal activity against Digitaria sanguinalis (hairy crabgrass) assessed as inhibition of fresh weed plant weight at 1500 g/ha using pre-emergence treatment protocol", "type": "functional", "units": {"inhibition at 1500 g/ha": "%"}}
{"smiles": "C=CCN1C(=O)COc2cc(F)c(-n3nnc4nn(CCC)cc4c3=O)cc21", "inhibition at 1500 g/ha": 78.6}
{"system": "Amaranthus retroflexus", "experiment": "Herbicidal activity against Amaranthus retroflexus assessed as inhibition of fresh weed plant weight at 1500 g/ha using post-emergence treatment protocol", "type": "functional", "procedure,_shortened": "(§1)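 Test compounds made up as emulsions by dissolving in 100 µL N,N-dimethylformamide, then adding a little Tween 20 and water. For post-emergence, weed seedlings at one leaf and one stem were sprayed at the same rates as the pre-emergence test. Fresh weight was recorded 15 days after treatment and expressed as percent inhibition versus controls. All treatments were run in triplicate.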", "units": {"inhibition at 1500 g/ha": "%"}}
{"smiles": "C=CCN1C(=O)COc2cc(F)c(-n3nnc4nn(CCC)cc4c3=O)cc21", "inhibition at 1500 g/ha": 100}
{"system": "Amaranthus retroflexus", "experiment": "Herbicidal activity against Amaranthus retroflexus assessed as inhibition of fresh weed plant weight at 1500 g/ha using pre-emergence treatment protocol", "type": "functional", "units": {"inhibition at 1500 g/ha": "%"}}
{"smiles": "C=CCN1C(=O)COc2cc(F)c(-n3nnc4nn(CCC)cc4c3=O)cc21", "inhibition at 1500 g/ha": 100}
{"system": "Brassica rapa subsp. oleifera", "experiment": "Herbicidal activity against Brassica rapa subsp. oleifera assessed as inhibition of fresh weed plant weight at 187.5 g/ha using post-emergence treatment protocol", "type": "functional", "procedure,_shortened": "as §1", "units": {"inhibition at 187.5 g/ha": "%"}}
{"smiles": "C=CCN1C(=O)COc2cc(F)c(-n3nnc4nn(CCC)cc4c3=O)cc21", "inhibition at 187.5 g/ha": 0}
{"system": "Brassica rapa subsp. oleifera", "experiment": "Herbicidal activity against Brassica rapa subsp. oleifera assessed as inhibition of fresh weed plant weight at 375 g/ha using post-emergence treatment protocol", "type": "functional", "procedure,_shortened": "as §1", "units": {"inhibition at 375 g/ha": "%"}}
{"smiles": "C=CCN1C(=O)COc2cc(F)c(-n3nnc4nn(CCC)cc4c3=O)cc21", "inhibition at 375 g/ha": 29.1}
{"system": "Brassica rapa subsp. oleifera", "experiment": "Herbicidal activity against Brassica rapa subsp. oleifera assessed as inhibition of fresh weed plant weight at 750 g/ha using post-emergence treatment protocol", "type": "functional", "procedure,_shortened": "as §1", "units": {"inhibition at 750 g/ha": "%"}}
{"smiles": "C=CCN1C(=O)COc2cc(F)c(-n3nnc4nn(CCC)cc4c3=O)cc21", "inhibition at 750 g/ha": 33.7}
{"system": "Brassica rapa subsp. oleifera", "experiment": "Herbicidal activity against Brassica rapa subsp. oleifera assessed as inhibition of fresh weed plant weight at 187.5 g/ha using pre-emergence treatment protocol", "type": "functional", "units": {"inhibition at 187.5 g/ha": "%"}}
{"smiles": "C=CCN1C(=O)COc2cc(F)c(-n3nnc4nn(CCC)cc4c3=O)cc21", "inhibition at 187.5 g/ha": 13.4}
{"system": "Brassica rapa subsp. oleifera", "experiment": "Herbicidal activity against Brassica rapa subsp. oleifera assessed as inhibition of fresh weed plant weight at 375 g/ha using pre-emergence treatment protocol", "type": "functional", "units": {"inhibition at 375 g/ha": "%"}}
{"smiles": "C=CCN1C(=O)COc2cc(F)c(-n3nnc4nn(CCC)cc4c3=O)cc21", "inhibition at 375 g/ha": 55.2}
{"system": "Brassica rapa subsp. oleifera", "experiment": "Herbicidal activity against Brassica rapa subsp. oleifera assessed as inhibition of fresh weed plant weight at 750 g/ha using pre-emergence treatment protocol", "type": "functional", "units": {"inhibition at 750 g/ha": "%"}}
{"smiles": "C=CCN1C(=O)COc2cc(F)c(-n3nnc4nn(CCC)cc4c3=O)cc21", "inhibition at 750 g/ha": 69.4}
{"system": "Digitaria sanguinalis", "experiment": "Herbicidal activity against Digitaria sanguinalis (hairy crabgrass) assessed as inhibition of fresh weed plant weight at 1500 g/ha using post-emergence treatment protocol", "type": "functional", "procedure,_shortened": "as §1", "units": {"inhibition at 1500 g/ha": "%"}}
{"smiles": "C=CCN1C(=O)COc2cc(F)c(-n3nnc4nn(CCC)cc4c3=O)cc21", "inhibition at 1500 g/ha": 0}
{"system": "Brassica rapa subsp. oleifera", "experiment": "Herbicidal activity against Brassica rapa subsp. oleifera assessed as inhibition of fresh weed plant weight at 1500 g/ha using post-emergence treatment protocol", "type": "functional", "procedure,_shortened": "as §1", "units": {"inhibition at 1500 g/ha": "%"}}
{"smiles": "C=CCN1C(=O)COc2cc(F)c(-n3nnc4nn(CCC)cc4c3=O)cc21", "inhibition at 1500 g/ha": 50.3}
{"system": "Brassica rapa subsp. oleifera", "experiment": "Herbicidal activity against Brassica rapa subsp. oleifera assessed as inhibition of fresh weed plant weight at 1500 g/ha using pre-emergence treatment protocol", "type": "functional", "units": {"inhibition at 1500 g/ha": "%"}}
{"smiles": "C=CCN1C(=O)COc2cc(F)c(-n3nnc4nn(CCC)cc4c3=O)cc21", "inhibition at 1500 g/ha": 88.7}
{"system": "Echinochloa crus-galli", "experiment": "Herbicidal activity against Echinochloa crus-galli (barnyard grass) assessed as inhibition of fresh weed plant weight at 750 g/ha using pre-emergence treatment protocol", "type": "functional", "units": {"inhibition at 750 g/ha": "%"}}
{"smiles": "C=CCN1C(=O)COc2cc(F)c(-n3nnc4nn(CCC)cc4c3=O)cc21", "inhibition at 750 g/ha": 35.9}
{"system": "Amaranthus retroflexus", "experiment": "Herbicidal activity against Amaranthus retroflexus assessed as inhibition of fresh weed plant weight at 750 g/ha using pre-emergence treatment protocol", "type": "functional", "procedure,_shortened": "as §1", "units": {"inhibition at 750 g/ha": "%"}}
{"smiles": "C=CCN1C(=O)COc2cc(F)c(-n3nnc4nn(CCC)cc4c3=O)cc21", "inhibition at 750 g/ha": 100}
{"system": "Amaranthus retroflexus", "experiment": "Herbicidal activity against Amaranthus retroflexus assessed as inhibition of fresh weed plant weight at 375 g/ha using pre-emergence treatment protocol", "type": "functional", "units": {"inhibition at 375 g/ha": "%"}}
{"smiles": "C=CCN1C(=O)COc2cc(F)c(-n3nnc4nn(CCC)cc4c3=O)cc21", "inhibition at 375 g/ha": 100}
{"system": "Digitaria sanguinalis", "experiment": "Herbicidal activity against Digitaria sanguinalis (hairy crabgrass) assessed as inhibition of fresh weed plant weight at 187.5 g/ha using pre-emergence treatment protocol", "type": "functional", "units": {"inhibition at 187.5 g/ha": "%"}}
{"smiles": "C=CCN1C(=O)COc2cc(F)c(-n3nnc4nn(CCC)cc4c3=O)cc21", "inhibition at 187.5 g/ha": 4.3}
{"system": "Amaranthus retroflexus", "experiment": "Herbicidal activity against Amaranthus retroflexus assessed as inhibition of fresh weed plant weight at 187.5 g/ha using post-emergence treatment protocol", "type": "functional", "procedure,_shortened": "as §1", "units": {"inhibition at 187.5 g/ha": "%"}}
{"smiles": "C=CCN1C(=O)COc2cc(F)c(-n3nnc4nn(CCC)cc4c3=O)cc21", "inhibition at 187.5 g/ha": 7.3}
{"system": "Digitaria sanguinalis", "experiment": "Herbicidal activity against Digitaria sanguinalis (hairy crabgrass) assessed as inhibition of fresh weed plant weight at 750 g/ha using post-emergence treatment protocol", "type": "functional", "procedure,_shortened": "as §1", "units": {"inhibition at 750 g/ha": "%"}}
{"smiles": "C=CCN1C(=O)COc2cc(F)c(-n3nnc4nn(CCC)cc4c3=O)cc21", "inhibition at 750 g/ha": 0}
{"system": "Amaranthus retroflexus", "experiment": "Herbicidal activity against Amaranthus retroflexus assessed as inhibition of fresh weed plant weight at 187.5 g/ha using pre-emergence treatment protocol", "type": "functional", "units": {"inhibition at 187.5 g/ha": "%"}}
{"smiles": "C=CCN1C(=O)COc2cc(F)c(-n3nnc4nn(CCC)cc4c3=O)cc21", "inhibition at 187.5 g/ha": 27.9}
{"system": "Amaranthus retroflexus", "experiment": "Herbicidal activity against Amaranthus retroflexus assessed as inhibition of fresh weed plant weight at 750 g/ha using post-emergence treatment protocol", "type": "functional", "procedure,_shortened": "as §1", "units": {"inhibition at 750 g/ha": "%"}}
{"smiles": "C=CCN1C(=O)COc2cc(F)c(-n3nnc4nn(CCC)cc4c3=O)cc21", "inhibition at 750 g/ha": 100}
{"system": "Amaranthus retroflexus", "experiment": "Herbicidal activity against Amaranthus retroflexus assessed as inhibition of fresh weed plant weight at 375 g/ha using post-emergence treatment protocol", "type": "functional", "procedure,_shortened": "as §1", "units": {"inhibition at 375 g/ha": "%"}}
{"smiles": "C=CCN1C(=O)COc2cc(F)c(-n3nnc4nn(CCC)cc4c3=O)cc21", "inhibition at 375 g/ha": 85.4}
{"system": "Echinochloa crus-galli", "experiment": "Herbicidal activity against Echinochloa crus-galli (barnyard grass) assessed as inhibition of fresh weed plant weight at 750 g/ha using post-emergence treatment protocol", "type": "functional", "procedure,_shortened": "as §1", "units": {"inhibition at 750 g/ha": "%"}}
{"smiles": "C=CCN1C(=O)COc2cc(F)c(-n3nnc4nn(CCC)cc4c3=O)cc21", "inhibition at 750 g/ha": 5.4}
{"system": "Echinochloa crus-galli", "experiment": "Herbicidal activity against Echinochloa crus-galli (barnyard grass) assessed as inhibition of fresh weed plant weight at 375 g/ha using post-emergence treatment protocol", "type": "functional", "procedure,_shortened": "as §1", "units": {"inhibition at 375 g/ha": "%"}}
{"smiles": "C=CCN1C(=O)COc2cc(F)c(-n3nnc4nn(CCC)cc4c3=O)cc21", "inhibition at 375 g/ha": 2.4}
{"system": "Echinochloa crus-galli", "experiment": "Herbicidal activity against Echinochloa crus-galli (barnyard grass) assessed as inhibition of fresh weed plant weight at 187.5 g/ha using post-emergence treatment protocol", "type": "functional", "procedure,_shortened": "as §1", "units": {"inhibition at 187.5 g/ha": "%"}}
{"smiles": "C=CCN1C(=O)COc2cc(F)c(-n3nnc4nn(CCC)cc4c3=O)cc21", "inhibition at 187.5 g/ha": 0}
{"system": "Digitaria sanguinalis", "experiment": "Herbicidal activity against Digitaria sanguinalis (hairy crabgrass) assessed as inhibition of fresh weed plant weight at 750 g/ha using pre-emergence treatment protocol", "type": "functional", "units": {"inhibition at 750 g/ha": "%"}}
{"smiles": "C=CCN1C(=O)COc2cc(F)c(-n3nnc4nn(CCC)cc4c3=O)cc21", "inhibition at 750 g/ha": 54.3}
{"system": "Digitaria sanguinalis", "experiment": "Herbicidal activity against Digitaria sanguinalis (hairy crabgrass) assessed as inhibition of fresh weed plant weight at 375 g/ha using pre-emergence treatment protocol", "type": "functional", "units": {"inhibition at 375 g/ha": "%"}}
{"smiles": "C=CCN1C(=O)COc2cc(F)c(-n3nnc4nn(CCC)cc4c3=O)cc21", "inhibition at 375 g/ha": 39.1}
{"system": "Digitaria sanguinalis", "experiment": "Herbicidal activity against Digitaria sanguinalis (hairy crabgrass) assessed as inhibition of fresh weed plant weight at 375 g/ha using post-emergence treatment protocol", "type": "functional", "procedure,_shortened": "as §1", "units": {"inhibition at 375 g/ha": "%"}}
{"smiles": "C=CCN1C(=O)COc2cc(F)c(-n3nnc4nn(CCC)cc4c3=O)cc21", "inhibition at 375 g/ha": 0}
{"system": "Digitaria sanguinalis", "experiment": "Herbicidal activity against Digitaria sanguinalis (hairy crabgrass) assessed as inhibition of fresh weed plant weight at 187.5 g/ha using post-emergence treatment protocol", "type": "functional", "procedure,_shortened": "as §1", "units": {"inhibition at 187.5 g/ha": "%"}}
{"smiles": "C=CCN1C(=O)COc2cc(F)c(-n3nnc4nn(CCC)cc4c3=O)cc21", "inhibition at 187.5 g/ha": 0}
{"system": "Echinochloa crus-galli", "experiment": "Herbicidal activity against Echinochloa crus-galli (barnyard grass) assessed as inhibition of fresh weed plant weight at 375 g/ha using pre-emergence treatment protocol", "type": "functional", "procedure,_shortened": "as §1", "units": {"inhibition at 375 g/ha": "%"}}
{"smiles": "C=CCN1C(=O)COc2cc(F)c(-n3nnc4nn(CCC)cc4c3=O)cc21", "inhibition at 375 g/ha": 16}
{"system": "Echinochloa crus-galli", "experiment": "Herbicidal activity against Echinochloa crus-galli (barnyard grass) assessed as inhibition of fresh weed plant weight at 187.5 g/ha using pre-emergence treatment protocol", "type": "functional", "procedure,_shortened": "as §1", "units": {"inhibition at 187.5 g/ha": "%"}}
{"smiles": "C=CCN1C(=O)COc2cc(F)c(-n3nnc4nn(CCC)cc4c3=O)cc21", "inhibition at 187.5 g/ha": 10.8}
{"system": "Echinochloa crus-galli", "experiment": "Herbicidal activity against Echinochloa crus-galli (barnyard grass) assessed as inhibition of fresh weed plant weight at 1500 g/ha using pre-emergence treatment protocol", "type": "functional", "units": {"inhibition at 1500 g/ha": "%"}}
{"smiles": "C=CCN1C(=O)COc2cc(F)c(-n3nnc4nn(CCC)cc4c3=O)cc21", "inhibition at 1500 g/ha": 60.4}
{"system": "Echinochloa crus-galli", "experiment": "Herbicidal activity against Echinochloa crus-galli (barnyard grass) assessed as inhibition of fresh weed plant weight at 1500 g/ha using post-emergence treatment protocol", "type": "functional", "procedure,_shortened": "as §1", "units": {"inhibition at 1500 g/ha": "%"}}
{"smiles": "C=CCN1C(=O)COc2cc(F)c(-n3nnc4nn(CCC)cc4c3=O)cc21", "inhibition at 1500 g/ha": 11.2}
